Source: paper PMC11378895 (Asian Journal of Pharmaceutical Sciences, 2024)
Where no end group is shown, it is not given here.

Tests used:
LRG1 = target: T1, LRG1 (Homo sapiens, UniProt P02750); assay: LRG1 degradation in HK-2 cells; format: cell-based; conditions: various concentrations, Western blot (Fig. S9)
T1 sequence (P02750 36-347): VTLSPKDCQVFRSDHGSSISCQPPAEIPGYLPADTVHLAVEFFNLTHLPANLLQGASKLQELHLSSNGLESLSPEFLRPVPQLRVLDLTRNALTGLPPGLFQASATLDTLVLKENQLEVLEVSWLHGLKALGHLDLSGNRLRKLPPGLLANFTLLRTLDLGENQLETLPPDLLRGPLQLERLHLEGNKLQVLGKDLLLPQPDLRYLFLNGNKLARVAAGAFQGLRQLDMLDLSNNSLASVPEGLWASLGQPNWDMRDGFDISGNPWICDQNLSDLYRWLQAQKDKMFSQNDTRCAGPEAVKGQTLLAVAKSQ
Outline: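 HK-2 cells were seeded at 3 × 10^5 cells per well. After adherence, they were serum-starved 6 h, then treated with test compound at varying concentrations for 12 h. Harvested protein went to Western blot, with LRG1 normalised to GAPDH as internal control.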

HK-2 cells = assay: Cellular uptake by flow cytometry and confocal microscopy; format: cell-based, human; conditions: 10 µM, 1-h and 4-h incubation, flow cytometry, n = 3
Outline: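 HK-2 cells in DMEM with 10% FBS at 37 °C and 5% CO2, seeded at 3 × 10^5 cells per well. After adherence, they got medium with 10 µM Cy5-labelled test peptide or control peptide, some with TGF-β, for 1 h or 4 h. Flow cytometry quantified uptake (n = 3). For confocal imaging, the same treatment was followed by fixation and Hoechst 33342 nuclear stain.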

Compound | LRG1 degradation by the constituents (control degradation experiments) (LRG1) | uptake by HK-2 cells compared with control peptide (HK-2 cells)
Nc1cccc2c1CN(C1CCC(=O)NC1=O)C2=O (centres unmarked) [lenalidomide, Lenalidomide] | none of these treatments led to LRG1 degradation | 
ET-Cy5: ET peptide labeled with cyanine dye Cy5 (ESYSAKHRIMLT; also: Cy5 label, position not given here) |  | markedly enhanced than MP-Cy5
